In the M2OR odorant receptor database:

Biological target: T1, OR1A1 (Homo sapiens) (UniProt Q9P1Q5)
T1 sequence (whole entry): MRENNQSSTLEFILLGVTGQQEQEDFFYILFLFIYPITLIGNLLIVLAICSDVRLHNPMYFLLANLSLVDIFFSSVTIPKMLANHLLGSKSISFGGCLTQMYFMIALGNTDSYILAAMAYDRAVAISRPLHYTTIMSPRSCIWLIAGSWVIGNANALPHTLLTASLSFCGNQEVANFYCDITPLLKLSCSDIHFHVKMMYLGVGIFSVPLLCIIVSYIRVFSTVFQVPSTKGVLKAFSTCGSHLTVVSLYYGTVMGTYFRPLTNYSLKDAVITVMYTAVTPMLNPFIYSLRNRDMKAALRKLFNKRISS
Details: stereoisomer not certain
Procedure, shortened: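 Each receptor–molecule pair is labelled responsive or non-responsive (inactive) according to whether the original authors judged the measured signal statistically different from baseline. The data were taken from the main text and supplementary material of published papers and checked for typos and inconsistencies. Assay methods differed by source, with transient luciferase assays in mammalian cell lines being common.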
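Further: active if original authors judged signal statistically different from baseline.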

Row | Structure (SMILES) | odorant receptor agonist call
1 | CCc1cnccn1 | inactive
2 | CC(=O)c1ccccc1N | inactive
3 | SCCc1ccccc1 | active
4 | CCCCC(=O)CC | active
5 | CCCSSSC | inactive
6 | CC(=O)OCC=C(C)C | inactive
7 | CCC(C)COC(C)=O (configuration not stated) | inactive
8 | CCOC(=O)C=Cc1ccccc1 | inactive
9 | CC(C)CC=O | inactive
10 | CC(C)C12CCC(C)(CC1)O2 | inactive
11 | CCC(=O)C(C)S (configuration not stated) | inactive
12 | CCCCCCCC(=O)OCC | inactive
13 | CC(C)CCO | inactive
14 | CCCC(C)=O | inactive
15 | O=C1CCOc2ccccc21 | active
16 | CCCCCCC1CCC(=O)O1 (configuration not stated) | inactive
17 | CCCCC1OC(=O)CC1C (configuration not stated) | inactive
18 | CCCCC1CCC(=O)O1 (configuration not stated) | inactive
19 | CCCCCCCCC1CCC(=O)O1 (configuration not stated) | inactive

Row | Structure (SMILES) | odorant receptor agonist call
20 | CC(C)CO | inactive
21 | COC(=O)C(C)C | inactive
22 | CCC(C)C(=O)OC (configuration not stated) | inactive
23 | CCCCCc1ccccn1 | active
24 | CCCCCCCCS | active
25 | CC(=O)CC(=O)CC(C)C | active
26 | CCCC(=O)OCC | inactive
27 | CCCCCCCCC(=O)O | inactive
28 | O=C([O-])CCC(=O)[O-].[H+].[H+] | inactive
29 | CCCCCC1CCC(=O)O1 (configuration not stated) | active
30 | CCCC(O)CC(=O)OCC (configuration not stated) | inactive
31 | Cc1ccc(O)cc1 | inactive
32 | c1cnc2c(c1)ccc1cccnc12 | inactive
33 | CCCCCCO | inactive
34 | CCCC=CC=O | inactive
35 | CC(C)=CCCC(C)CCO (configuration not stated) | active
36 | COc1nccnc1CC(C)C | inactive
37 | CCCCOC(=O)C(C)OC(=O)CCC (configuration not stated) | inactive
